Data taken from ChEMBL document CHEMBL1128719, “The synthesis, structure-activity, and structure-side effect relationships of a series of 8-alkoxy- and 5-amino-8-alkoxyquinolone antibacterial agents” (J Med Chem, 1995).
In brackets after ≈: the same amount, converted by molar mass.

Columns and labels:
Streptococcus pneumoniae = experiment: In vitro antibacterial activity was tested for Streptococcus pneumoniae SV-1; format: functional
Outline: (§1)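 Microtitration (microdilution) MIC determination in μg/mL against a panel of Gram-positive, Gram-negative and anaerobic organisms. Values come from duplicate or triplicate experiments and are stated accurate to ±50%.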

Mus musculus [1] = species: Mus musculus; experiment: (§2) Phototoxic skin reaction in depilated female CD-1 mice; format: toxicity, organism-based; conditions: in vivo
Outline: (§3)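 Female CD-1 mice, depilated, given a single oral or subcutaneous dose. UVA (320–400 nm) exposure for 3 h, starting 1 h post-dose. Initial doses were 30, 100 and 300 mg/kg. PTD50 (dose giving phototoxic skin reaction in 50% of mice) derived by probit method. First day of positive reaction and no-effect dose taken from raw data.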

Klebsiella pneumoniae = experiment: In vitro antibacterial activity was tested for Klebsiella pneumoniae MGH-2; format: functional; outline: as §1
Clostridium perfringens = experiment: In vitro antibacterial activity against Clostridium perfringens CP 3-1; format: functional
Providencia rettgeri = experiment: In vitro antibacterial activity was tested for Providencia rettgeri H1771; format: functional; outline: as §1
Mus musculus [2] = species: Mus musculus; experiment: as §2; format: functional; outline: as §3
[3] = system: Peptoniphilus asaccharolyticus; experiment: In vitro antibacterial activity was tested for Pepto asac PA 3-1; format: functional; outline: as §1
Clostridioides difficile = experiment: In vitro antibacterial activity was tested for Clostridium diff CD1-1; format: functional
Enterococcus faecalis = experiment: In vitro antibacterial activity was tested for Streptococcus faecalis MGH-2; format: functional; outline: as §1
Escherichia coli [4] = experiment: In vitro antibacterial activity was tested for Escherichia coli Vogel; format: functional; outline: as §1
Staphylococcus aureus [5] = experiment: In vitro antibacterial activity was tested for Staphylococcus aureus H228; format: functional; outline: as §1
Streptococcus pyogenes = experiment: In vitro antibacterial activity was tested for Streptococcus pyogenes C203; format: functional; outline: as §1
Bacteroides fragilis = experiment: In vitro antibacterial activity against Bacteroides fragilis BFA; format: functional; outline: as §1
Pseudomonas aeruginosa = experiment: In vitro antibacterial activity was tested for Pseudomonas aeruginosa UI-18; format: functional; outline: as §1
Escherichia coli [6] = experiment: In vitro antibacterial activity was tested for Escherichia coli H560; format: functional; outline: as §1
Cutibacterium acnes = experiment: In vitro antibacterial activity was tested for Propion acnes PA5-1; format: functional; outline: as §1
Enterobacter cloacae = experiment: In vitro antibacterial activity was tested for Enterobacter cloacae HA2646; format: functional
Staphylococcus aureus [7] = experiment: In vitro antibacterial activity was tested for Staphylococcus aureus UC-76; format: functional; outline: as §1
Mus musculus [8] = species: Mus musculus; experiment: Phototoxic skin reaction in depilated female CD-1 mice.; format: functional; outline: as §3
V79 = experiment: Clonogenic cytotoxicity against Chinese hamster V-79 cells; format: functional, cell-based; conditions: Cricetulus griseus

Row | SMILES | MIC (Streptococcus pneumoniae) [µg/mL] | PTD50 (Mus musculus [1]) [mg] | MIC (Klebsiella pneumoniae) [µg/mL] | MIC (Clostridium perfringens) [µg/mL] | MIC (Providencia rettgeri) [µg/mL] | No effect dose (Mus musculus [2]) [mg] | MIC [3] [µg/mL] | MIC (Clostridioides difficile) [µg/mL] | MIC (Enterococcus faecalis) [µg/mL] | MIC (Escherichia coli [4]) [µg/mL] | MIC (Staphylococcus aureus [5]) [µg/mL] | MIC (Streptococcus pyogenes) [µg/mL] | MIC (Bacteroides fragilis) [µg/mL] | MIC (Pseudomonas aeruginosa) [µg/mL] | MIC (Escherichia coli [6]) [µg/mL] | MIC (Cutibacterium acnes) [µg/mL] | MIC (Enterobacter cloacae) [µg/mL] | MIC (Staphylococcus aureus [7]) [µg/mL] | No effect dose (Mus musculus [8]) [mg] | IC50 (V79) [µg/mL]
1 | COc1c(N2CCC(N)C2)c(F)cc2c(=O)c(C(=O)O)cn(C3CC3)c12 (configuration not stated) | 0.025 (≈ 0.0692 µM) | > 100 | 0.05 (≈ 0.138 µM) | 0.1 (≈ 0.277 µM) | 0.1 (≈ 0.277 µM) | 100 | 0.8 (≈ 2.21 µM) | 0.4 (≈ 1.11 µM) | 0.05 (≈ 0.138 µM) | 0.025 (≈ 0.0692 µM) | 0.05 (≈ 0.138 µM) | 0.025 (≈ 0.0692 µM) | 0.2 (≈ 0.553 µM) | 0.4 (≈ 1.11 µM) | 0.013 (≈ 0.036 µM) | 0.4 (≈ 1.11 µM) | 0.025 (≈ 0.0692 µM) | 0.013 (≈ 0.036 µM) | – | –
2 | COc1c(N2CCC(C)(CN)C2)c(F)cc2c(=O)c(C(=O)O)cn(C3CC3)c12 (configuration not stated) | 0.013 (≈ 0.0334 µM) | > 100 | 0.2 (≈ 0.514 µM) | 0.2 (≈ 0.514 µM) | 0.4 (≈ 1.03 µM) | – | 0.8 (≈ 2.05 µM) | 0.8 (≈ 2.05 µM) | 0.025 (≈ 0.0642 µM) | 0.1 (≈ 0.257 µM) | 0.025 (≈ 0.0642 µM) | 0.013 (≈ 0.0334 µM) | 0.4 (≈ 1.03 µM) | 1.6 (≈ 4.11 µM) | 0.05 (≈ 0.128 µM) | 0.4 (≈ 1.03 µM) | 0.1 (≈ 0.257 µM) | 0.006 (≈ 0.0154 µM) | 100 | –
3 | CC1(CN)CCN(c2c(F)c(N)c3c(=O)c(C(=O)O)cn(C4CC4)c3c2F)C1 (configuration not stated) | – | > 30 | – | 0.025 (≈ 0.0637 µM) | – | – | 0.2 (≈ 0.51 µM) | 1.6 (≈ 4.08 µM) | – | – | – | – | 0.8 (≈ 2.04 µM) | – | – | 0.4 (≈ 1.02 µM) | – | – | 30 | –
4 | CC1(CN)CCN(c2cc3c(cc2F)c(=O)c(C(=O)O)cn3C2CC2)C1 (configuration not stated) | – | > 100 | – | 0.2 (≈ 0.556 µM) | – | – | 1.6 (≈ 4.45 µM) | 6.3 (≈ 17.5 µM) | – | – | – | – | 6.3 (≈ 17.5 µM) | – | – | 1.6 (≈ 4.45 µM) | – | – | 100 | –
5 | NC1CCCN(c2cc3c(cc2F)c(=O)c(C(=O)O)cn3C2CC2)C1 (configuration not stated) | – | > 100 | – | – | – | – | – | – | – | – | – | – | – | – | – | – | – | – | 100 | 560 (≈ 1620 µM)
6 | C[C@@H]1CN(c2c(F)cc3c(=O)c(C(=O)O)cn(C4CC4)c3c2F)C[C@H](C)N1 | – | 55 | – | 0.2 (≈ 0.53 µM) | – | 30 | 1.6 (≈ 4.24 µM) | 3.1 (≈ 8.21 µM) | – | – | – | – | 1.6 (≈ 4.24 µM) | – | – | 0.8 (≈ 2.12 µM) | – | – | – | –
7 | CCOc1c(N2CCC(N)C2)c(F)c(N)c2c(=O)c(C(=O)O)cn(C3CC3)c12 (configuration not stated) | 0.05 (≈ 0.128 µM) | > 100 | 0.2 (≈ 0.512 µM) | 0.4 (≈ 1.02 µM) | 0.4 (≈ 1.02 µM) | – | 0.8 (≈ 2.05 µM) | 12.5 (≈ 32 µM) | 0.1 (≈ 0.256 µM) | 0.05 (≈ 0.128 µM) | 0.05 (≈ 0.128 µM) | 0.1 (≈ 0.256 µM) | 3.1 (≈ 7.94 µM) | 3.1 (≈ 7.94 µM) | 0.05 (≈ 0.128 µM) | 3.1 (≈ 7.94 µM) | 0.1 (≈ 0.256 µM) | 0.013 (≈ 0.0333 µM) | 100 | 220 (≈ 564 µM)
8 | CC1(CN)CCN(c2c(F)cc3c(=O)c(C(=O)O)cn(C4CC4)c3c2F)C1 (configuration not stated) | – | < 30 | – | 0.1 (≈ 0.265 µM) | – | – | 0.4 (≈ 1.06 µM) | 1.6 (≈ 4.24 µM) | – | – | – | – | 0.4 (≈ 1.06 µM) | – | – | 0.4 (≈ 1.06 µM) | – | – | <30 | 7.7 (≈ 20.4 µM)
9 | COc1c(N2CCC(N)C2)c(F)c(N)c2c(=O)c(C(=O)O)cn(C3CC3)c12 (configuration not stated) | 0.05 (≈ 0.133 µM) | > 100 | 0.1 (≈ 0.266 µM) | 0.2 (≈ 0.531 µM) | 0.2 (≈ 0.531 µM) | – | 0.8 (≈ 2.13 µM) | 3.1 (≈ 8.24 µM) | 0.05 (≈ 0.133 µM) | 0.025 (≈ 0.0664 µM) | 0.05 (≈ 0.133 µM) | 0.1 (≈ 0.266 µM) | 1.6 (≈ 4.25 µM) | 0.8 (≈ 2.13 µM) | 0.025 (≈ 0.0664 µM) | 0.8 (≈ 2.13 µM) | 0.05 (≈ 0.133 µM) | 0.006 (≈ 0.0159 µM) | 100 | –
10 | O=C(O)c1cn(C2CC2)c2cc(N3CCNCC3)c(F)cc2c1=O [CIPROFLOXACIN] | 1.6 (≈ 4.83 µM) | 172 | 0.1 (≈ 0.302 µM) | – | 0.1 (≈ 0.302 µM) | – | 1.6 (≈ 4.83 µM) | – | 0.8 (≈ 2.41 µM) | – | 3.1 (≈ 9.36 µM) | 0.8 (≈ 2.41 µM) | 3.1 (≈ 9.36 µM) | 0.4 (≈ 1.21 µM) | 0.025 (≈ 0.0754 µM) | 0.8 (≈ 2.41 µM) | – | 0.2 (≈ 0.604 µM) | 100 | –
11 | NC1CCN(c2c(F)cc3c(=O)c(C(=O)O)cn(C4CC4)c3c2Cl)C1 (configuration not stated) [CLINAFLOXACIN] | 0.05 (≈ 0.137 µM) | 23 | 0.025 (≈ 0.0683 µM) | 0.1 (≈ 0.273 µM) | 0.025 (≈ 0.0683 µM) | 18 | 0.4 (≈ 1.09 µM) | 0.4 (≈ 1.09 µM) | 0.05 (≈ 0.137 µM) | 0.013 (≈ 0.0355 µM) | 0.05 (≈ 0.137 µM) | 0.05 (≈ 0.137 µM) | 0.1 (≈ 0.273 µM) | 0.05 (≈ 0.137 µM) | 0.006 (≈ 0.0164 µM) | 0.2 (≈ 0.547 µM) | 0.025 (≈ 0.0683 µM) | 0.013 (≈ 0.0355 µM) | – | –
